Data from ChEMBL document CHEMBL1146183, “Replacement of the N-terminal tyrosine residue in opioid peptides with 3-(2,6-dimethyl-4-carbamoylphenyl)propanoic acid (Dcp) results in novel opioid antagonists” (J Med Chem, 2006).

Columns and labels:
Mu-type opioid receptor = Mu-type opioid receptor (Rattus norvegicus, UniProt P33535); test: Displacement of [3H]DAMGO from mu opioid receptor in rat brain membrane; format: cell membranes
[1] = target: Delta-type opioid receptor (Rattus norvegicus, UniProt P33533); test: Displacement of [3H]DSLET from delta opioid receptor in rat brain membrane; format: cell membranes
[2] = target: Kappa-type opioid receptor (Cavia porcellus, UniProt P41144); test: Displacement of [3H]U-69593 from kappa opioid receptor in guinea pig brain membrane; format: cell membranes
[3] = Selectivity for rat mu opioid receptor over guinea pig kappa opioid receptor
[4] = target: Opioid receptors; mu & delta (Rattus norvegicus) (UniProt P33533+P33535); test: Selectivity for mu opioid receptor over delta receptor; format: protein assay
[5] = target: Mu-type opioid receptor (Cavia porcellus) (UniProt P97266); test: Activity at mu opioid receptor assessed as antagonizing effect against TAPP by GPI assay; format: functional
In short: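 Antagonism of the µ agonist TAPP measured in guinea pig ileum (GPI) preparation; Ke determined, reported as mean of three to six determinations.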

[6] = target: Kappa-type opioid receptor (Cavia porcellus) (UniProt P41144); test: Activity at kappa opioid receptor assessed as antagonizing effect against U50,488 by GPI assay; format: functional
In short: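 Antagonism of the κ agonist U50,488 measured in guinea pig ileum (GPI) preparation; Ke determined, reported as mean of three to six determinations.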

[7] = target: Delta-type opioid receptor (Mus musculus) (UniProt P32300); test: Activity at delta opioid receptor assessed as antagonizing effect against DPDPE by MVD assay; format: functional
In short: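 Antagonism at δ receptors measured in mouse vas deferens (MVD) preparation; Ke determined, reported as mean of three to six determinations.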

[8] = target: Opioid receptor (mu and kappa) (Cavia porcellus) (UniProt P41144+P97266); test: Ratio of Ke for mu opioid receptor to Ke for kappa opioid receptor; format: protein assay
[9] = Ratio of Ke for guinea pig mu opioid receptor to Ke for mouse delta opioid receptor

Chain of Mu-type opioid receptor (P33535 whole entry): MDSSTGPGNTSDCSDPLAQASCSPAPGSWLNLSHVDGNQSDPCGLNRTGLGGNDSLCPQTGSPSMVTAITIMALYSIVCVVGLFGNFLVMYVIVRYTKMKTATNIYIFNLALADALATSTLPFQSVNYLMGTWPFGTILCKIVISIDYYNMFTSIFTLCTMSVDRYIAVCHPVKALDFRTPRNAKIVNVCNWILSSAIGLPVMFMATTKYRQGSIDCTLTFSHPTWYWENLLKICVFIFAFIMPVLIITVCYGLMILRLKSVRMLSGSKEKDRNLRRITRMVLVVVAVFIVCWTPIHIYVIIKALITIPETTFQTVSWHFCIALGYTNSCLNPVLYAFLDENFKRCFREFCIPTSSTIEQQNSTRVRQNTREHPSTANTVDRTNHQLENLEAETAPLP
Chain of Kappa-type opioid receptor (P41144 whole entry): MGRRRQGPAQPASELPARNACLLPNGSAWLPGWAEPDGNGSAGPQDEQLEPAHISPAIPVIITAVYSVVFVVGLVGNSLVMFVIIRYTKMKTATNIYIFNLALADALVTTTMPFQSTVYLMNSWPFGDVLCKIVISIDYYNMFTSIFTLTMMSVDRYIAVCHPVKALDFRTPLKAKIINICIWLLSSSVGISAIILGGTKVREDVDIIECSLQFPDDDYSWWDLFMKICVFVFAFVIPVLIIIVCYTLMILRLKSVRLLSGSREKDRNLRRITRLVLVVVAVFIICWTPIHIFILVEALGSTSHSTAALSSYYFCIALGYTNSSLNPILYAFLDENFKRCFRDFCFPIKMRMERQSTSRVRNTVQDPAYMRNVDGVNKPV
Chain of Delta-type opioid receptor (P33533 whole entry): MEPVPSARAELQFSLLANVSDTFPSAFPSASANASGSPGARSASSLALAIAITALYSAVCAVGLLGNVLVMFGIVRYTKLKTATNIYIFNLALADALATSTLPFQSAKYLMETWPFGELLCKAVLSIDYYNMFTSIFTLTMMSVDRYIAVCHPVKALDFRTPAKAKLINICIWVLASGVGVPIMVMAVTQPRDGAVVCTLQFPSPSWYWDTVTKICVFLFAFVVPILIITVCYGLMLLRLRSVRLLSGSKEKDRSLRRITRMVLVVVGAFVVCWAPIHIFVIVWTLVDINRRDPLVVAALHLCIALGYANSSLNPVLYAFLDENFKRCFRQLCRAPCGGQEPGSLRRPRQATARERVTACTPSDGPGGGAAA
Chain of Mu-type opioid receptor (Cavia porcellus) (P97266 whole entry): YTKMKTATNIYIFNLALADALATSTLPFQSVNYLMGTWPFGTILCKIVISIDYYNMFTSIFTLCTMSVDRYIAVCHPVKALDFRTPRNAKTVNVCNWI
Chain of Kappa-type opioid receptor (Cavia porcellus) (P41144 whole entry): as the sequence (P41144 whole entry) above
Chain of Opioid receptor (mu and kappa) (Cavia porcellus) (P41144 whole entry, looked up): as the sequence (P41144 whole entry) above
Chain of Opioid receptor (mu and kappa) (Cavia porcellus) (P97266 whole entry, looked up): as the sequence (P97266 whole entry) above
Chain of Opioid receptors; mu & delta (Rattus norvegicus) (P33533 whole entry, looked up): as the sequence (P33533 whole entry) above
Chain of Opioid receptors; mu & delta (Rattus norvegicus) (P33535 whole entry, looked up): as the sequence (P33535 whole entry) above
Chain of Delta-type opioid receptor (Mus musculus) (P32300 whole entry): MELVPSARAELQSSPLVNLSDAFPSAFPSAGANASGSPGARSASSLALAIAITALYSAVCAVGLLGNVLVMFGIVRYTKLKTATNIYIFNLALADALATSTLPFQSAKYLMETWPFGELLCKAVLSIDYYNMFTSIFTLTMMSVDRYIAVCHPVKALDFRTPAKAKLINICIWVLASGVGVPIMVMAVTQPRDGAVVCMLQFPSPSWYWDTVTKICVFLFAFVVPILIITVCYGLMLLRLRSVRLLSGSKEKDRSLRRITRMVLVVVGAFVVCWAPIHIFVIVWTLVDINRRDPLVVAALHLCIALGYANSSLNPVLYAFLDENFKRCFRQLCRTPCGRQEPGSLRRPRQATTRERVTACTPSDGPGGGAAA

| SMILES | Ki (Mu-type opioid receptor) [nM] | Ki [1] [nM] | Ki [2] [nM] | Ratio Ki [3] | Ratio Ki [4] | Ke [5] [nM] | Ke [6] [nM] | Ke [7] [nM] | Ratio Ke [8] | Ratio Ke [9] |
| --- | --- | --- | --- | --- | --- | --- | --- | --- | --- | --- |
| CC[C@H](C)[C@H](NC(=O)[C@H](CCCNC(=N)N)NC(=O)[C@H](CCCNC(=N)N)NC(=O)[C@H](CC(C)C)NC(=O)[C@H](Cc1ccccc1)NC(=O)CNC(=O)CNC(=O)CCc1c(C)cc(C(N)=O)cc1C)C(=O)N[C@@H](CCCNC(=N)N)C(=O)N1CCC[C@H]1C(=O)N[C@@H](CCCCN)C(N)=O | 44.9 | 129 | 32 | – | – | – | – | – | – | – |
| Cc1cc(C(N)=O)cc(C)c1CCC(=O)NC1CSSCC(C(N)=O)NC(=O)[C@H](Cc2ccc([N+](=O)[O-])cc2)NC(=O)CNC1=O (stereo in doubt) | 2.84 | 25.8 | 980 | 345 | 9 | 3.92 | 74.1 | 176 | 19 | 45 |
| Cc1cc(O)cc(C)c1CCC(=O)NC1CSSCC(C(N)=O)NC(=O)[C@H](Cc2ccc([N+](=O)[O-])cc2)NC(=O)CNC1=O (stereo in doubt) | 4.79 | 11.6 | 299 | 62 | 2 | 3.68 | 22.6 | 63.3 | 6 | 17 |
